Measurements: ChEMBL document CHEMBL2390849, “Glycosylation enhances the anti-migratory activities of isomalyngamide A analogs” (Eur J Med Chem, 2013)
pIC50: −log10 of the molar value. Active and inactive are the calls of the source. The rule behind the calls is not given here.

What was measured:
MDA-MB-231 [1] = assay: Antimigratory activity against human MDA-MB-231 cells after overnight incubation by Boyden chamber assay; format: functional, cell-based
Procedure, shortened: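 Boyden chamber (8 µm polycarbonate membrane coated with Matrigel, […] as printed). Cells trypsinized into serum-free medium at 2.5 × 10^5 cells/mL containing test agent, placed in upper chamber. Lower chamber holds medium with 5% FBS as chemoattractant. Overnight at 37 °C. Transmigrated cells fixed in methanol, Giemsa-stained, counted in three random fields. IC50 is the mean of three independent experiments.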

MDA-MB-231 [2] = assay: Antimigratory activity against human MDA-MB-231 cells at 25 uM after 24 hrs by scratch wound healing assay; format: functional, cell-based
Procedure, shortened: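 Cells grown overnight at 37 °C to a confluent monolayer in duplicate wells, then scratched with a pipette tip. Migration into the wound photographed at 0 and 24 h at 100× magnification.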

MDA-MB-231 [3] = assay: Inhibition of human MDA-MB-231 cell adhesion to collagen 4 after 48 hrs by crystal violet staining-based spectrophotometric analysis; format: functional
Procedure, shortened: (§1)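 Cells pretreated 48 h with compound, trypsinized, and resuspended at 2 × 10^5 cells/mL in DMEM with 0.1% BSA. Added to wells coated overnight at 4 °C with fibronectin or collagen IV ([…] as printed), then blocked with 0.1% BSA. Adhesion 60 min at 37 °C. Adherent cells fixed in 10% formaldehyde and stained with 0.05% crystal violet. Dye extracted, A595 read. Reported as percent of untreated control, triplicate.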

MDA-MB-231 [4] = assay: Inhibition of human MDA-MB-231 cell invasion at 20 to 30 uM after 24 hrs by Transwell assay; format: functional, cell-based
Procedure, shortened: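 Transwell inserts with 8 µm pores precoated with Matrigel. Cells seeded at 8 × 10^4 cells/mL in serum-free medium with compound or DMSO, 24 h. Lower wells hold 5% FBS-containing medium as chemoattractant. Invaded cells fixed and stained, then counted in three random fields. Run in triplicate, expressed as percent of untreated control.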

MDA-MB-231 [5] = assay: Inhibition of human MDA-MB-231 cell adhesion to fibronectin after 48 hrs by crystal violet staining-based spectrophotometric analysis; format: functional; procedure, shortened: as §1
MDA-MB-231 [6] = assay: Cytotoxicity against human MDA-MB-231 cells at 10 to 30 uM after 48 hrs by MTT assay; format: functional, cell-based
MDA-MB-231 [7] = assay: Inhibition of human MDA-MB-231 cell adhesion to fibronectin at 10 to 30 uM after 48 hrs by crystal violet staining-based spectrophotometric analysis relative to control; format: functional; procedure, shortened: as §1
MDA-MB-231 [8] = assay: Effect on FAK expression level in human MDA-MB-231 cells at 10 to 30 uM after 24 hrs by Western blotting analysis; format: functional, cell-based
Procedure, shortened: (§2)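 Cells treated 24 h with the indicated concentrations. Lysates immunoblotted with antibodies to total FAK, phospho-FAK (Y397), total paxillin and Rac1, with β-actin as internal control. Bands detected by enhanced chemiluminescence.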

[9] = molecular target: Focal adhesion kinase 1 (Homo sapiens) (UniProt Q05397); assay: Inhibition of FAK phosphorylation at Tyr397 in human MDA-MB-231 cells after 24 hrs by Western blotting analysis; format: cell-based; procedure, shortened: as §2
Focal adhesion kinase 1 (Homo sapiens), sequence (Q05397 2-1052 limits assumed): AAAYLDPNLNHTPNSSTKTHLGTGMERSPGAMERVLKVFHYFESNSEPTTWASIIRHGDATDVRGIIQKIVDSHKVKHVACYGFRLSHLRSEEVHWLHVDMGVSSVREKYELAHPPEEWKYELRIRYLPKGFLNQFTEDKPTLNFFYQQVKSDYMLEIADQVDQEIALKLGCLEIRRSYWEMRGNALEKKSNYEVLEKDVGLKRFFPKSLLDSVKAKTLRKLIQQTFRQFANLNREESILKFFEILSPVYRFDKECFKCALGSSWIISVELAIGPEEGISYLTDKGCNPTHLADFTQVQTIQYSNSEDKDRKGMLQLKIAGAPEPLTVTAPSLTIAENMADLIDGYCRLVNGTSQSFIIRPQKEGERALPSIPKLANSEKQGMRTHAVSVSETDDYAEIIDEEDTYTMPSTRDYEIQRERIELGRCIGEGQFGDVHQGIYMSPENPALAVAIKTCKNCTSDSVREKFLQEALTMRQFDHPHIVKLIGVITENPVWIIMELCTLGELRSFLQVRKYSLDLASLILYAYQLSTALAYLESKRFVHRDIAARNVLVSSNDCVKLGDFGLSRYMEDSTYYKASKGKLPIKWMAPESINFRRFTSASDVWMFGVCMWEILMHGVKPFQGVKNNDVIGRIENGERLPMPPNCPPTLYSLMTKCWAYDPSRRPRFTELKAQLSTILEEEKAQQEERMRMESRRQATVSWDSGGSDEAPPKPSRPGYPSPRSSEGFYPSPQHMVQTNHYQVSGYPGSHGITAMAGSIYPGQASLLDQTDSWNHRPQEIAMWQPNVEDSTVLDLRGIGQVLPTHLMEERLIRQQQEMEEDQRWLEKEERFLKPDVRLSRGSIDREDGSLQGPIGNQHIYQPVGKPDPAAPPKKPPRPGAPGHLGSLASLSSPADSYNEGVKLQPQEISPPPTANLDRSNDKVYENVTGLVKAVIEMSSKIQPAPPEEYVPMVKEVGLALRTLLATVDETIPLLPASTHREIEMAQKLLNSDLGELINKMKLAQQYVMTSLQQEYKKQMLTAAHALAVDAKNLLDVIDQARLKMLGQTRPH

MDA-MB-231 [10] = assay: Effect on paxillin expression level in human MDA-MB-231 cells after 24 hrs by Western blotting analysis; format: functional, cell-based; procedure, shortened: as §2
MDA-MB-231 [11] = assay: Effect on RAC1 expression level in human MDA-MB-231 cells at 10 to 30 uM after 24 hrs by Western blotting analysis; format: functional, cell-based; procedure, shortened: as §2
MDA-MB-231 [12] = assay: Inhibition of human MDA-MB-231 cell adhesion to fibronectin at 20 uM after 48 hrs by crystal violet staining-based spectrophotometric analysis relative to control; format: functional; conditions: MDA-MB-231, 48 h; procedure, shortened: as §1
MDA-MB-231 [13] = assay: Inhibition of human MDA-MB-231 cell adhesion to fibronectin at 10 uM after 48 hrs by crystal violet staining-based spectrophotometric analysis relative to control; format: functional; conditions: MDA-MB-231, 48 h; procedure, shortened: as §1
MDA-MB-231 [14] = assay: Inhibition of human MDA-MB-231 cell adhesion to fibronectin at 30 uM after 48 hrs by crystal violet staining-based spectrophotometric analysis relative to control; format: functional; conditions: MDA-MB-231, 48 h; procedure, shortened: as §1

Row | pIC50 (MDA-MB-231 [1]) | inhibition [9] | Structure (SMILES) | Activity (MDA-MB-231 [2]) | inhibition (MDA-MB-231 [3]) | inhibition (MDA-MB-231 [4]) | inhibition (MDA-MB-231 [5]) | Activity (MDA-MB-231 [6]) | inhibition (MDA-MB-231 [7]) | Activity (MDA-MB-231 [1]) | Activity (MDA-MB-231 [8]) | Activity (MDA-MB-231 [10]) | Activity (MDA-MB-231 [11]) | adhesion % at 20 µM (MDA-MB-231 [12]) [%] | adhesion % at 10 µM (MDA-MB-231 [13]) [%] | adhesion % at 30 µM (MDA-MB-231 [14]) [%]
1 | < 4.30 |  | CCCCCCCCCCCCCC(=O)NCCNC(=O)C(C)(C)C(=O)NCCO[C@@H]1O[C@H](COC(C)=O)[C@@H](O[C@@H]2O[C@H](COC(C)=O)[C@H](OC(C)=O)[C@H](OC(C)=O)[C@H]2OC(C)=O)[C@H](OC(C)=O)[C@H]1OC(C)=O | Active | Dose-dependent effect | Active | Dose-dependent effect | inactive |  |  |  |  |  |  |  | 
2 |  |  | CCCCCCCCCCCCCC(=O)NCCNC(=O)C(C)(C)C(=O)NCC(=O)O | Active |  | Active |  | inactive | Active |  |  |  |  |  |  | 
3 | 4.93 | Dose-dependent effect | CCCCCCCCCCCCCC(=O)NCCNC(=O)C(C)(C)C(=O)NCCO[C@H]1O[C@H](COC(C)=O)[C@@H](OC(C)=O)[C@H](OC(C)=O)[C@@H]1OC(C)=O | Active | Dose-dependent effect | Active | Dose-dependent effect | inactive |  | Dose-dependent effect | inactive | Dose-dependent effect | inactive |  |  | 
4 | 4.93 | Dose-dependent effect | CCCCCCCCCCCCCC(=O)NCCNC(=O)C(C)(C)C(=O)NCCO[C@@H]1O[C@H](COC(C)=O)[C@H](OC(C)=O)[C@H](OC(C)=O)[C@H]1OC(C)=O | Active | Dose-dependent effect | Active | Dose-dependent effect | inactive |  | Dose-dependent effect | inactive | Dose-dependent effect | inactive | 69 | 79 | 58
